T cruzi repl: inhibitors of intracellular T. cruzi growth, primary screen, luminescence, NIH3T3 host cells; T. cruzi beta-gal in NIH3T3, 90 h; 1.4% of 300,000 active; AID 1885, 2009; inhibition, % (concentration not given with the values);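 active = mean inhibition across valid replicates above about 55%, limit read from the data; inconclusive = mean below that limit but half or more replicates reach it; inactive = mean below it, under half of replicates reach it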;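 note: signal also drops with host cell toxicity which is not excluded here; higher percent means less beta-gal luminescence so fewer parasites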
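Test system: β-gal T. cruzi (Tulahuen C4) inside NIH/3T3 cells / Quantity: 5,000 cells/well / Measured by: luminescence from GalScreen with 0.05% NP40, read after 60 min / Medium: DMEM plus 2% FBS / Measure: parasite load inhibition, % / Reagent: Tulahuen C4 trypomastigotes, 5000/well / Schedule: co-culture of at least 90 h after 3 h attachment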
HSF1 inhib: HSF1 inhibitors in luciferase reporter cells, primary screen, cell-based, NIH3T3, luminescence | NIH3T3-HGL HSE-luciferase, MG132-induced, luminescence 8 h; hits give low values | activity change, negative = inhibition, % at 7.5 µM (by protocol) | 0.77% of 300,000 active | AID 2098, 2009;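 active = more than half of replicate wells show activity change below -50%, luminescence cut by over half; inconclusive = some wells, but at most half, below -50%; inactive = no replicate well below -50%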;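 note: luciferase reports HSF-1 transcriptional activity via heat shock element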
HIF activator: HIF pathway transcriptional activators, primary screen, cell-based, U2OS HRE-luciferase, luminescence; U2OS HRE-luciferase reporter; normalized: DMSO 0%, desferrioxamine 100%; activation, % at 7.5 µM (by protocol); 0.32% of 300,000 active; AID 1910, 2009;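 active = mean activation of at least 10% of the iron chelator positive control signal, with at least half of replicates also reaching 10%; inconclusive = mean and replicate majority disagree about reaching 10%; inactive = mean and most replicates under 10%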
Calb FLC: C. albicans growth inhibition with fluconazole, primary screen, CaCi-2 strain, Alamar Blue fluorescence; C. albicans CaCi-2 + fluconazole, 48 h; growth inhibition, % (no concentration beside the values); 0.57% of 300,000 active;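 active = growth inhibition above about 58% in most replicates, limit read from the data, passing the limit was not always enough; inconclusive = exactly half the replicates above a set limit; inactive = most replicates below a set limit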;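 note: all wells also contain fluconazole at 8 µg/ml as a sub-toxic cotreatment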
HSF-1 act: HSF-1 activators, primary screen, NIH3T3-HGL cells, MG132 stress, luminescence, single point; NIH3T3-HGL HSF-1 luciferase reporter, 8 h; 100% = twice DMSO control signal; activation, % at 9 µM; 1.7% of 300,000 active;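 active = mean replicate activation of at least 50% with a set share of replicates each reaching 50%; inconclusive = only one of those two conditions met; inactive = mean below 50% and too few replicates reaching it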
Of the large screens only hits and unclear results are named; the others gave an inactive call. Rows were chosen to be rich in hits. Some 4.4% of all compounds tested hit in one or more screens of this group.

COc1cccc(C(=O)C2CCCN(Cc3cccc4c3OCO4)C2)c1 (stereo not drawn)	Calb FLC 108
Fc1cccc(F)c1CN1CCN(c2ccc(Cl)cc2)CC1	HSF-1 act 60
O=C(c1cc2cc(Br)ccc2[nH]1)N1CCC2(CC1)OCCO2	none
O=C(c1cc(Br)ccc1Cl)N1CCC2(CC1)OCCO2	HIF activator 421
CC1CN=C(NCc2ccc(F)cc2)S1 (stereo not drawn)	none
Cc1ccsc1C(=O)C1CCCN(Cc2ccccc2O)C1 (stereo not drawn)	HSF-1 act 58
CCCC[n+]1cc(=N)o[n-]1	none
CC(C)Nc1ccc(Nc2ccccc2)cc1	T cruzi repl 56
Cc1ccsc1C(=O)C1CCCN(Cc2cnc(N(C)C)s2)C1 (stereo not drawn)	T cruzi repl 59 (no result: HSF1 inhib, HIF activator, HSF-1 act)
Cc1ccsc1C(=O)C1CCCN(Cc2sc(N(C)C)nc2Cl)C1 (stereo not drawn)	none
CCNC(=S)N(C)CCc1cc2c(c(OC)c1C=C1C(=O)N(C)C(=O)N(C)C1=O)OCO2	HSF1 inhib -85
COC(=O)C1=C(c2ccc(S(C)(=O)=O)cc2)C[C@@H]2CC[C@H]1N2C(=O)NCc1cccc2ccccc12	none
CCOC(=O)c1c(C)n(Cc2ccc3c(c2)OCO3)c2ccc(O)cc12	HSF-1 act 62
COC(=O)C[C@]1(C(=O)OC)CN(C#N)N(c2ccc(Cl)cc2)C12c1ccccc1-c1ccccc12	HSF1 inhib -94
CN1CCCN(C(=O)COc2ccc(F)cc2F)CC1	none
Cc1ccsc1C(=O)C1CCCN(Cc2cnc(N)nc2)C1 (stereo not drawn)	none
Cc1ccsc1C(=O)C1CCCN(Cc2cnn(C(C)C)c2)C1 (stereo not drawn)	T cruzi repl 66
O=C(c1ccc2c(c1)OCO2)N1CCC2(CC1)OCCO2	HSF1 inhib -68
COC(=O)c1c(C)n(Cc2ccc3c(c2)OCO3)c2ccc(O)cc12	none
Brc1ccccc1CNCCc1ccc2c(c1)OCO2	none
Fc1ccc(CN2CCN(c3ccc(Cl)cc3)CC2)cc1	none
CCOP(=O)(OCC)c1cc(CC)ccc1O	none
Cc1ccc(C(=O)c2cc(Br)ccc2N)cc1	none
O=c1cccc2n1CC1CC2CN(c2nc(N3CCCCC3)nc(N3CCCCC3)n2)C1 (stereo not drawn)	HSF-1 act 58
COCCCN=Cc1c(O)[nH]c(=S)[nH]c1=O	none
COc1ccc(CN2CCN(Cc3ccccc3OC)CC2)cc1	none
Cc1ccc2c(c1)c(=O)c1c3n2CCN(CC2CO2)C3CC1 (stereo not drawn)	none
CNC(=S)N(C)CCc1cc2c(c(OC)c1/C=C1/C(=O)NC(=O)N(C)C1=O)OCO2	none
COc1ccccc1CN1CCN(Cc2ccc(Cl)cc2)CC1	T cruzi repl 58, Calb FLC inconclusive
CC(c1ccccc1)[n+]1ccccc1 (stereo not drawn)	none
CN1C(=O)C(c2ccccc2)C(=O)N(C)C1=O	none
CC1CCN(c2cc(Br)c([N+](=O)[O-])cc2F)CC1	none
CCCC(C)(COC(N)=O)COC(=O)NC(C)C (stereo not drawn)	none (no result: Calb FLC)
CCOc1ccc(CNCCc2ccc3c(c2)OCO3)cc1	T cruzi repl 67
Cc1ccsc1C(=O)C1CCCN(Cc2cnc(N3CCOCC3)s2)C1 (stereo not drawn)	T cruzi repl 60
CCOc1ccccc1CNCCc1ccc2c(c1)OCO2	none
O=C(O)c1ccccc1NC(=O)N1C[C@H]2C[C@@H](C1)c1cccc(=O)n1C2	none
O=c1c2ccccc2nc(/C=C/c2ccc([N+](=O)[O-])o2)n1-c1ccc(O)cc1	Calb FLC 98
CCc1ccc(CN2CCCC(C(=O)c3sccc3C)C2)o1 (stereo not drawn)	T cruzi repl 55
Cc1cc(C)cc(NC2=NCCCS2)c1	none
COC(=O)[C@@H]1[C@@H](C(=O)OC)C2(c3ccccc3-c3ccccc32)N(c2ccc(Cl)cc2)N1C#N	T cruzi repl 56, HSF1 inhib -96
